From the EternaBench riboswitch data

Tested on: MS2 coat protein
Experiment: apparent Kd, MS2 coat protein; higher = weaker binding; RNA-MaP array; FMN 200 µM where present
Method in brief: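 The apparent Kd is reported as the median of filtered per-cluster binding-curve fits. To get these curves, designs transcribed by stalled E. coli RNA polymerase on Illumina sequencing-chip clusters were titrated with SNAP-549-labelled MS2 coat protein from 0.7 or 1.5 nM, doubling to 3 µM. Titrations were run without and then with constant ligand in 100 mM Tris-HCl pH 7.5, 80 mM KCl, 4 mM MgCl2, BSA, DTT, yeast tRNA and Tween-20, and green signal was normalised to red-channel RNA signal and control-cluster median Fmax.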

[1] = designed as: ON switch for flavin mononucleotide, no ligand
[2] = ligand present: flavin mononucleotide, designed as: ON switch for flavin mononucleotide
[3] = designed as: OFF switch for flavin mononucleotide, no ligand
[4] = ligand present: flavin mononucleotide, designed as: OFF switch for flavin mononucleotide

Sequence	apparent Kd [1] [nM]	apparent Kd [2] [nM]	apparent Kd [3] [nM]	apparent Kd [4] [nM]
GCUGUCGCAUGAGGAUAUGGUCAGCUUUGCUGACCAGAAGGCAUGUCAAUAGACAUGAGGAUCACCCAUGUAGUAAGGGCGGCU	466	48.8	–	–
GACUGCAUGUAAGGAUAUCGACUGGAAUACAGUCGAGAAGGUACAUGAGGAUCACCCAUGUAAUAAGAUCAAUAAUAAGCAGUC	–	–	14.9	33.1
AUGCGGUCAGGAUAUGCAUGGCGGGACUUGCGUCGUGGCGUGGAGAAGGGACAUGAGGAUCACCCAUGUGGAGC	–	–	53.5	50.4
GUCGGAAACGACAAUGAUAGGACUGAGGAUAUACGUAUAAAUAUCCUCACAUGAGGAUCACCCAUGUAGAAGGCAGUCCUAUCU	–	–	13.2	167
AUGGUGCAGGUACAGGAUAUGUUGCUCGUAACAUGAGGAUCACCCAUGUACCUAUGAGAUUAAAUGCAGAAGGGUGCACACCACG	784	62.7	–	–
GUAUCUUACCGAGGAUAUUUACGAUUAGUGUAGACAUGAGGAUCACCCAUGUGGCCUUAGUCACGGGAGAAGGCGGUUUGAUAC	233	59	–	–
CCAUGGCUGUGAGGAUAUGUCUGACAAAGUCAGACAGAAGGCACAUGAGGAUCACCCAUGUGAGGAAAACCACAUUUGCCAUGG	–	–	5.81	6.29
UGAUAGGACAGAGGAUAUGCGUGCUGGUGAUACUAGCAAAGUAUCGUGACAUGAGGAUCACCCAUGUAGAAGGCUGUCCUAUCU	–	–	28	68.4
UUUACAUGAGGAUCACCCAUGUAUAGAACGGUUCAUUAAAGUGAGGAUAUACGAAAUUUAAAAUCGUAGAAGGCACUGGGUACA	17	19.1	–	–
AGGUACAUGAGGAUCACCCAUGUAAGAGACCUCAUGCGAUGUAGAAGGAUUAUCCGAGAAGAGGAAUAGGAUAUACAUGAGAAA	–	–	158	127
GUCUACCAGCUAGGAUAUGCAGUACAUUAAAAUGUAGAAGGAGCACGAUCCAGACAUGAGGAUCACCCAUGUGGGCGGUAGGCA	–	–	20.9	18.6
GUCUCGUGAGGAUAUCAUGAUUGACUUAAUUUAUUUUAGCGUGAGAAGGCACAUGAGGAUCACCCAUGUGAUUC	–	–	19.5	21.3
UGUACAUUAUUAAGUAAUUAGGCGAAGGAUAUAUAACAUGAGGAUCACCCAUGUACUAAAUUGAAGUAGAAGGUUGAGCAUUUC	16.2	13.7	–	–
AAACGCGUAGGAUAUACAUGAGGAUCACCCAUGUAUUGGGCUGUUGAUCUUCCUAAGGGUAGAAGGACGGGCAC	–	–	68.1	119
GGUGCGUUUGUGAGGAUAUGCUGGUCCUUGGUUCGGCAGAAGGCACAUGAGGAUCACCCAUGUGGUGUCGCACC	–	–	94.6	51.5
CGUUGACAUGAGGAUCACCCAUGUCAGAUCUGGUCAGGAUAUGGUGUGGUUUGGCUAUUGCCAGAAGGGACGUCUG	43.1	46.8	–	–
AGAUAGUUAUAACGCCAUCCCUACAUGAGGAUCACCCAUGUGCAGGAUAUAGGCUUGAAGCAAACCUAGAAGGGCACAGGUUGA	–	–	15.8	35.9
CUUUUGUGAGGAUAUCAGUAGUAAAUAAAUAAUAUUACUACUGAGAAGGCACAUGAGGAUCACCCAUGUUCCUC	–	–	42.6	253
GUAGGAAUCACAGGAUAUGCAUGCGCCGCUUCGAUCUACAUGAGGAUCACCCAUGUGUGGUCCGUGUAGAAGGGUGUUUGCUAC	80.8	34.7	–	–
UCCAGGUAAGGAUAUGGGCUGGACACCGGGUACGGCCAGCACCAGAAGGUACAUGAGGAUCACCCAUGUGUUCC	–	–	54.5	274
GCUCAGUAAGGAUAUUAAUGACGCUGUUAUUCAGCGUCAGCUGAGAAGGUACAUGAGGAUCACCCAUGUGGUGA	–	–	210	117
GUCAGCUCGUGAGGAUAUACAACACUGCUUCGGCAGUGUAUUAAGAUCACAUGAGGAUCACCCAUGUAGAAGGCACGAGCUGGU	–	–	14.7	260
UUGGACGUCGUAGGAUAUGUAGGAUAUUCCUACAUGAGGAUCACCCAUGUUGACAUGGAAGAAGGACACAAGGACGAUGUCCAU	664	15.8	–	–
UAAUUACAUGAGGAUCACCCAUGUGAGGAUAUGUCCAUAUUCGGCAAAUCGGAUAUGGACAGAAGGCACACCGG	–	–	56.3	141
